Screening data deposited in PubChem BioAssay by Sanford-Burnham Center for Chemical Genomics.
Apaf1 activ: activators of human Apaf-1 apoptosome, primary screen, biochemical, DEVD-Rh110 fluorescence, uHTS. Apoptotic protease-activating factor 1 (Homo sapiens), O14727. Apaf-1 apoptosome caspase-3 activation; active compounds read low. activity change, negative = activation, % at 20 µM. hit rate 0.31% among 330,000;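 active means activity change at or below -40% at 20 µM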
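Material: reconstituted apoptosome of Apaf-1, cytochrome c, caspase-9, procaspase-3; times: 30 min preincubation, 50 min reaction, room temperature; measured by: fluorescence, 540 nm emission, 480 nm excitation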
Rh110 interf act: Rh110 fluorescence interference by putative Apaf-1 activators, confirmation, artefact control for Apaf-1 activator project, biochemical, 20 µM. shares compounds with Apaf1 activ. quenched caspase reaction, Ex480/Em540. fluorescence interference (activity change), % at 20 µM, hits read low. 980 tested, under 10 active. AID 504616, 2011;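 active means mean activity change at or below -40% when tested at 20 µM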
Apaf-1 act conf: Apaf-1 activators, single-dose retest, confirmation, biochemical, fluorescence, DEVD-Rh110, 20 µM; AID 504617, 2011; shares compounds with Apaf1 activ; activity change, negative = activation, % at 20 µM; reconstituted apoptosome caspase-3 activity; active compounds read low; hit rate 5% among 980;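 active means mean activity change at or below -40%, meaning activation of 40% or more, at 20 µM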
Numbers without * were called inactive; . = not tested or not shown. A selection follows.

SMILES | Apaf1 activ | Rh110 interf act | Apaf-1 act conf
CCOC(=O)c1ccc(NC(=O)c2nn(C)cc2Br)cc1 | -148* | 4 | 16
CCCCc1nc(N2CCN(C(=O)c3ccco3)CC2)c(C#N)c2c1CCCC2 | 42 | . | .
COc1ccccc1NC(=O)c1nc[nH]c1C(=O)Nc1ccccc1OC | 95 | . | .
Cc1ccc(Nc2nc(N)c([N+](=O)[O-])c(NCc3ccco3)n2)cc1 | -443* | 13 | 17
C#CCOCCOCCOCCNc1nc(N2CCN(C(=O)CCCCCCCCCCNC(=O)[C@H](CCCCN)n3cc(CCO)nn3)CC2)nc(N2CCN(C(=O)CCCCCCCCCCNC(=O)[C@H](CCCCN)n3cc(C[C@@H](C)CC)nn3)CC2)n1 | 68 | . | .
COc1ccc(CC(=O)N(Cc2ccccc2)c2ccc(C)cc2)cc1S(=O)(=O)N1CCOCC1 | 43 | . | .
CCCCC(CCC(=O)Nc1cc([N+](=O)[O-])ccc1O)C(=O)O (configuration not stated) | -227* | 11 | 20
Cc1ccc(-c2nc3n(n2)Cc2ccccc2-3)cc1 | -197* | 0 | 13
Cc1c(C(=O)N(C)CCOc2ccccc2)oc2c(Cl)cccc12 | 45 | . | .
CCCCNc1c(-c2ccc(OC)c(SC(C)CC)c2)nc2cc(C)ccn12 (configuration not stated) | 49 | . | .
COC(C[C@H]1O[C@@H]1C(=O)[C@H](C)OCc1ccccc1)OC | 48 | . | .
COc1ccc(NC2=C(NCCO)C(=O)c3ccccc3C2=O)cc1 | 70 | . | .
CCN(CC)CCCNc1ccc(-c2nnc(-c3ccc(OCC(C)C)cc3)o2)cn1 | 41 | . | .
C[C@@H](CN1C2=NC[C@H](Cc3ccccc3)N2C[C@H]1Cc1ccc(O)cc1)NC(=O)CCC1CCCCC1 | 41 | . | .
CCOCCCn1c(SCC(=O)Nc2cc(C(C)(C)C)nn2-c2ccccc2)nc2ccccc2c1=O | 40 | . | .
FC(F)(F)c1cc(CCN2CCNC[C@@H]2Cc2ccccc2)cc(C(F)(F)F)c1 | 57 | . | .
CC1=NN(c2ccc(Cl)cc2)C(=O)C1C(c1ccccc1O)c1c(C)[nH]n(-c2ccc(Cl)cc2)c1=O (configuration not stated) | 97 | . | .
CC[C@@H](C)[C@@H]1CN([C@@H](C)CN2CCC[C@H]2CN2C(N)=NC[C@@H]2Cc2ccccc2)C(=N)N1CCCC1CCCC1 | 62 | . | .
O=C1/C(=N\S(=O)(=O)c2cccs2)C([n+]2ccc(CCCc3ccccc3)cc2)=C([O-])c2ccccc21 | 46 | . | .
N#Cc1sc2nc(-c3ccccc3)cc(-c3ccco3)c2c1N | 90 | . | .
CS(=O)(=O)N(Cc1ccc(C(=O)NN=C2CCCCCC2)cc1)c1ccccc1 | -482* | 2 | 14
COc1ccccc1N1CCN(C(=O)c2ccc3c(Cl)c4c(nc3c2)CCCC4)CC1 | 41 | . | .
COc1ccc2nc(NC(=O)c3sc4nc(C)cc(C)c4c3N)sc2c1 | -41* | -3 | 10
Cc1cccc(CCNS(=O)(=O)c2cnc[nH]2)c1 | -46* | -4 | 8
Cc1cnc(C(=O)Nc2ccc(C)c(S(=O)(=O)N(C)C)c2)cn1 | -47* | 8 | 9
SMILES | Apaf1 activ | Rh110 interf act | Apaf-1 act conf
Cc1cccc(-c2cc3c(nn2)-c2ccccc2C3=O)c1 | 91 | . | .
Cc1cccc(N2CCN(C(=O)c3ccc4nc(-c5ccco5)c(-c5ccco5)nc4c3)CC2C)c1 (configuration not stated) | 60 | . | .
O=C(NCc1ccco1)Nc1ccc2nsnc2c1 | 59 | . | .
NC(=O)CSc1nc2scc(-c3ccc(Cl)cc3)c2c(=O)n1Cc1ccccc1 | 47 | . | .
O=c1cc(-c2ccc(F)cc2)[nH][nH]1 | 50 | . | .
OCCN1CCN(CC/C=C2/c3ccccc3Sc3ccc(Cl)cc32)CC1 | 43 | . | .
CCOc1cccc2sc(N(CCCN(C)C)C(=O)c3ccc(S(=O)(=O)N4CCc5ccccc5C4)cc3)nc12 | 62 | . | .
CC(C)c1c(Cl)c(O)c(-c2ccccc2)c(=O)n1-c1ccc(F)cc1 | -40* | -6 | 12
